Results of several laboratories.

The concentration of CC(C)Cc1nn(C)c(=O)c2c(SCCCO)n(Cc3cccc4ccccc34)cc12 is reported as 0 nM (mouse; brain; intraperitoneal; 20 mg/kg; 7 days).
CC(C)(Nc1nc(-c2ccccn2)nc2ccccc12)c1ccccn1 gave a concentration of 0.079 µg/mL (female BALB/c mouse; plasma; oral; 50 mg/kg; 24 h).
O=c1nc(N2CCN(CC3CCCCC3)CC2)sc2c([N+](=O)[O-])cc(C(F)(F)F)cc12 has a concentration of 0.0444 µg/mL (CD-1 mouse; plasma; intravenous; 10 mg/kg; 8 h).
For COc1cc(F)c([C@@H]2CNC(=O)[C@H]2NC(=O)Nc2ccccc2)c(F)c1, the concentration was 3 nM (C57BL/6 mouse; plasma; oral; 0.3 mg/kg; 2 h).
c1ccc(-c2nc(N3CCC(c4ccccn4)C3)c3ccccc3n2)nc1 (stereo not drawn) has a concentration of 0.826 µg/mL (female BALB/c mouse; plasma; oral; 50 mg/kg; 4 h).
With O=C(O)C1CCN(c2ncc(-c3ccc4c(c3)OCCCO4)s2)CC1 the concentration was 15 µg/mL (male Swiss mouse; plasma; oral; 30 mg/kg; 15 min; single dose).
O=S(=O)(c1ccc(-c2ccc3nccc(Nc4ccncn4)c3c2)cc1)N1CCOCC1 has a concentration of 1.35 µg/mL (female BALB/c mouse; plasma; intraperitoneal; 10 mg/kg; 4 h).
CC(C)Oc1cccc(-c2cnc(N3CCC(C(N)=O)CC3)s2)c1 gave a concentration of 0 nM (male Swiss mouse; plasma; oral; 30 mg/kg; 0 h; single dose).
CC(C)CN(C[C@@H](O)[C@H](Cc1ccccc1)NC(=O)O[C@H]1CO[C@H]2OCC[C@H]21)S(=O)(=O)c1ccc(N)cc1 has a concentration of 0.0239 µg/mL (BALB/c mouse; plasma; intravenous; 2.5 mg/kg; 3 h).
